# Reference: ChEMBL document CHEMBL1136656, “Synthesis and Biological activity of kappa opioid receptor agonists. Part 2: preparation of 3-aryl-2-pyridone analogues generated by solution- and solid-phase parallel synthesis methods” (Bioorg Med Chem Lett, 2003)
# Assays:
# [1] = biological target: T1, Kappa-type opioid receptor (Homo sapiens, UniProt P41145); experiment: Inhibitory concentration against [125I]-(D-Pro10)-Dynorphin A binding to human kappa opioid receptor from membranes of HEK293 cells; format: cell membranes; conditions: concentration not given here
# T1 sequence (P41145 whole entry): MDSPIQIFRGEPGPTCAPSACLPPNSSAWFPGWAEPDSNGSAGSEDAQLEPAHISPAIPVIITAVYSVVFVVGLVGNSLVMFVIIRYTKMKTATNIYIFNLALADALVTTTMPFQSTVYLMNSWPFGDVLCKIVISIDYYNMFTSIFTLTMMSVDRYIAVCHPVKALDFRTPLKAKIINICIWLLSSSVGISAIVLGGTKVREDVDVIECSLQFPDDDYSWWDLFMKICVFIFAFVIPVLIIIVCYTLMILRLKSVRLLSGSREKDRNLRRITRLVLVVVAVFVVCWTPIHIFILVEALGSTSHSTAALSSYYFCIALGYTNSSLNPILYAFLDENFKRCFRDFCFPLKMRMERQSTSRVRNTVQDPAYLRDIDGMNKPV
# In short: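 Filter binding on membranes from HEK293 cells overexpressing the human kappa opioid receptor. Displacement of [125I]-(D-Pro10)-Dynorphin A was measured, with full dose–response curves on purified material. IC50 is the mean of determinations, quoted with SEM.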
# [2] = biological target: Delta-type opioid receptor (Homo sapiens, UniProt P41143); experiment: Inhibition of [125I]deltorphin binding to human delta opioid receptor from membranes of HEK293 cells; format: cell membranes
# Sequence of Delta-type opioid receptor (P41143 whole entry): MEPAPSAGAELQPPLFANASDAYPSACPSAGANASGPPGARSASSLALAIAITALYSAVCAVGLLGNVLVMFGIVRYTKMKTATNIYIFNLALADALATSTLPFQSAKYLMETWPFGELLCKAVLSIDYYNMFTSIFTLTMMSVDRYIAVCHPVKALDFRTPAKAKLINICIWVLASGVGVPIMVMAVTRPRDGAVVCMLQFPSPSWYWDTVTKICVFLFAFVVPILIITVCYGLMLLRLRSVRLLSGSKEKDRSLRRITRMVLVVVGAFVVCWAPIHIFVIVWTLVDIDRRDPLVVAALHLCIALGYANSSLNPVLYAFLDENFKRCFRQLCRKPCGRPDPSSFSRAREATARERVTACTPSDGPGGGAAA
# In short: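 Displacement of [125I]-Deltorphin from membranes of HEK293 cells overexpressing human delta opioid receptor, read by classical filter binding. IC50 came from full dose–response curves on purified material, in single determinations.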
# [3] = biological target: T1, Kappa-type opioid receptor; experiment: Inhibition of [125I]-(D-Pro10)-Dynorphin A binding to human kappa opioid receptor from membranes of HEK293 cells; format: cell membranes
# In short: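 Classical filter binding on membranes from HEK293 cells overexpressing human kappa opioid receptor, measuring displacement of [125I]-(D-Pro10)-Dynorphin A. Purified compounds were run as full dose–response curves and reported as mean IC50 ± SEM. Crude or partially purified mixtures were screened at a single concentration for percent inhibition of radioligand binding.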
# Mu-type opioid receptor = Mu-type opioid receptor (Homo sapiens, UniProt P35372); experiment: Inhibition of [125I]Enkephalin binding to human mu opioid receptor from membranes of HEK293 cells; format: cell membranes
# Sequence of Mu-type opioid receptor (P35372 whole entry): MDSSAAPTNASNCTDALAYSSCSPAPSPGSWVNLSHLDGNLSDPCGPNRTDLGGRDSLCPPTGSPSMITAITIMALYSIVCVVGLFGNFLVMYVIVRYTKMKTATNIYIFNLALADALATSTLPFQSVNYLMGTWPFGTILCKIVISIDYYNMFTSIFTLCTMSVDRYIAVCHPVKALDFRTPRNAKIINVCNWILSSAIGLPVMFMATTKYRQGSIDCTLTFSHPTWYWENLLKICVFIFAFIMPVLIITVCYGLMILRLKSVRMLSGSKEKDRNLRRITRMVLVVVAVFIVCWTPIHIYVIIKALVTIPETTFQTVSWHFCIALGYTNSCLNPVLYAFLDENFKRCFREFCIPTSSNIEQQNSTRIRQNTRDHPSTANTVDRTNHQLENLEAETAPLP
# In short: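 Filter binding on membranes of HEK293 cells overexpressing human mu opioid receptor, measuring displacement of [125I]-Enkephalin. IC50 came from full dose–response curves on purified material, in single determinations.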
# [4] = biological target: T1, Kappa-type opioid receptor; experiment: Effective dose for agonistic activity towards human kappa opioid receptor from membranes of HEK293 cells was determined by radiolabeled [35S]GTP-gamma-S, assay; format: functional, cell membranes
SMILES,inhibition [1] [%],IC50 [2] [nM],IC50 [3] [nM],IC50 (Mu-type opioid receptor) [nM],ED50 [4] [nM],IC50 ([2]; hek293) [nM],IC50 (Mu-type opioid receptor; hek293) [nM]
O=C(O)c1cccc(-c2cccn(C(CN3CCC(O)C3)c3ccccc3)c2=O)c1 (stereo unspecified),41,–,–,–,–,–,–
O=c1c(-c2ccc(OC(F)(F)F)cc2)cccn1C(CN1CCC(O)C1)c1ccccc1 (stereo unspecified),–,> 10000,7.6,> 5000,–,–,–
O=c1c(-c2ccc(C(F)(F)F)cc2)cccn1C(Cn1ccnc1)c1ccccc1 (stereo unspecified),–,–,> 10000,–,–,–,–
O=c1c(-c2ccc(Cl)cc2Cl)cccn1C(CN1CCCC1)c1ccccc1 (stereo unspecified),–,> 10000,2.3,2100,–,–,–
O=c1c(-c2ccccc2)ccnn1C(CN1CCCC1)c1ccccc1 (stereo unspecified),–,–,550,–,–,–,–
O=c1c(-c2ccccc2)cncn1C(CN1CCCC1)c1ccccc1 (stereo unspecified),–,–,1760,–,–,–,–
Nc1cccc(-c2cccn(C(CN3CCC(O)C3)c3ccccc3)c2=O)c1 (stereo unspecified),–,> 10000,25,2910,–,–,–
O=C1COc2ccc(C(CN3CCCC3)n3cccc(-c4ccc(C(F)(F)F)cc4)c3=O)cc2N1 (stereo unspecified),–,> 10000,57,> 10000,–,–,–
O=c1c(Nc2ccccc2)cccn1C(CN1CCCC1)c1ccccc1 (stereo unspecified),–,–,> 1000,–,–,–,–
O=c1c(Nc2ccc(C(F)(F)F)cc2)cccn1C(CN1CCCC1)c1ccccc1 (stereo unspecified),–,> 10000,82,10000,–,–,–
O=c1c(-c2cccc(CO)c2)cccn1C(CN1CCC(O)C1)c1ccccc1 (stereo unspecified),–,> 10000,9.6,> 5000,–,–,–
COc1ccc(F)cc1-c1cccn(C(CN2CCC(O)C2)c2ccccc2)c1=O (stereo unspecified),–,460,5.5,> 10000,32,–,–
O=c1c(-c2ccc(F)cc2)cccn1C(CN1CCC(O)C1)c1ccccc1 (stereo unspecified),–,> 10000,33,> 10000,–,–,–
O=c1c(-c2ccc(C(F)(F)F)cc2)cccn1C(CN1CCOCC1)c1ccccc1 (stereo unspecified),–,> 10000,700,> 10000,–,–,–
O=C(O)COc1cccc(C(CN2CCCC2)n2cccc(-c3ccc(C(F)(F)F)cc3)c2=O)c1 (stereo unspecified),–,5600,420,> 10000,–,–,–
COc1ccc(C(CN2CCCC2)n2cccc(-c3ccc(C(F)(F)F)cc3)c2=O)cc1 (stereo unspecified),–,> 10000,320,> 10000,–,–,–
COc1ccccc1-c1cccn(C(CN2CCC(O)C2)c2ccccc2)c1=O (stereo unspecified),–,> 10000,94,–,–,–,–

SMILES,inhibition [1] [%],IC50 [2] [nM],IC50 [3] [nM],IC50 (Mu-type opioid receptor) [nM],ED50 [4] [nM],IC50 ([2]; hek293) [nM],IC50 (Mu-type opioid receptor; hek293) [nM]
CC(=O)c1ccc(-c2cccn(C(CN3CCC(O)C3)c3ccccc3)c2=O)s1 (stereo unspecified),–,> 10000,38,> 10000,–,–,–
O=c1c(-c2ccccc2)cccn1C(CN1CCC(O)C1)c1ccccc1 (stereo in doubt; 20a),–,> 10000,465,> 10000,–,–,–
Cc1cc(-c2cccn(C(CN3CCC(O)C3)c3ccccc3)c2=O)ccc1F (stereo unspecified),–,> 10000,8.4,> 5000,–,–,–
CC(=O)c1ccc(-c2cccn(C(CN3CCC(O)C3)c3ccccc3)c2=O)cc1 (stereo unspecified),–,> 10000,14,1750,–,–,–
COc1cccc(OC)c1-c1cccn(C(CN2CCC(O)C2)c2ccccc2)c1=O (stereo unspecified),–,> 10000,9.8,3910,–,–,–
O=c1c(-c2ccccc2)nccn1C(CN1CCCC1)c1ccccc1 (stereo unspecified),–,–,2450,–,–,–,–
Cc1ccc(C(C)Nc2cccn(C(CN3CCCC3)c3ccccc3)c2=O)cc1 (stereo unspecified),–,> 10000,330,> 10000,–,–,–
Cc1ccc(Nc2cccn(C(CN3CCCC3)c3ccccc3)c2=O)cc1 (stereo unspecified),–,> 10000,94,–,–,–,–
CCN(CC)c1ccc(C(CN2CCCC2)n2cccc(-c3ccc(C(F)(F)F)cc3)c2=O)cc1 (stereo unspecified),–,> 10000,3080,> 10000,–,–,–
O=c1c(-c2ccc(C(F)(F)F)cc2)cccn1C(CN1C=CC=CC=N1)c1ccccc1 (stereo unspecified),–,> 10000,1400,> 10000,–,–,–
COc1ccc(OC)c(-c2cccn(C(CN3CCC(O)C3)c3ccccc3)c2=O)c1 (stereo unspecified),–,> 10000,6.9,2220,–,–,–
O=c1c(-c2ccc(Cl)cc2Cl)cncn1C(CN1CCCC1)c1ccccc1 (stereo unspecified),–,> 10000,41,9600,615,–,–
O=c1c(-c2ccccc2)cccn1C(CN1CCC(O)C1)c1ccccc1 (stereo in doubt; 14f),–,–,470,–,–,> 10000,> 10000
O=Cc1ccccc1-c1cccn(C(CN2CCC(O)C2)c2ccccc2)c1=O (stereo unspecified),–,> 10000,13,–,–,–,–
O=c1c(-c2cccc(OC(F)(F)F)c2)cccn1C(CN1CCC(O)C1)c1ccccc1 (stereo unspecified),–,> 10000,22,> 5000,–,–,–
COc1ccc(Cl)cc1-c1cccn(C(CN2CCC(O)C2)c2ccccc2)c1=O (stereo unspecified),–,> 10000,53,190,–,–,–
